Shown are actives, neighbours in structure and some others; about 2.1% of the full set was active somewhere.
miR-122 sensor = miR-122 Renilla sensor signal increase in Huh7, primary screen, miR-122 inhibitor project, cell-based, single point, plate reader; Huh7 miR-122 Renilla luciferase sensor, 48 h; neutral wells = 0, positive control = 100; activation (reporter increase), % at 12.5 µM; 0.3% of 340,000 active;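 active means mean replicate activation score at least 90 and every replicate individually at or above 90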;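 further: higher luciferase means less miR-122 activity so hits act as miR-122 inhibitors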
CAL PDZ FP-1 = CAL PDZ peptide-binding inhibitors, primary screen, biochemical, fluorescence polarization, Cer-tagged CAL PDZ, HTS; 0.02% of 330,000 active; purified CAL PDZ, TMR-peptide fluorescence polarization, 1 h; inhibition, % at 20 µM; AID 504414, 2011; Golgi-associated PDZ and coiled-coil motif-containing protein (Homo sapiens), Q9HD26;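 active means highest replicate inhibition of at least 40%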;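 further: plate controls were DMSO neutral control wells for no effect and unlabeled competitor peptide control wells for full effect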
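Assay system – tagged CAL PDZ protein CerCALP, purified · Timing – 1 h at RT · Compound – single point, 20 µM · Measured by – fluorescence polarization from S- and P-plane intensities, G-factor corrected · Evaluation – inhibition from polarization loss · Probe or stimulus – TMR reporter peptide T*-PRC34 · Buffer or medium – pH 7.4 phosphate-saline buffer, reducing agent, detergent, IgG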
SR-BI DiI inh = inhibitors of SR-BI mediated HDL lipid uptake, primary screen, ldlA[mSR-BI] cells, fluorescence, single point. Scavenger receptor class B member 1 (Mus musculus), Q61009. ldlA[mSR-BI] CHO cells, DiI-HDL uptake fluorescence, 3 h. inhibition, % at 12.5 µM. 0.96% of 320,000 active;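 active means mean replicate inhibition of at least 70% and a set share of replicates each scoring 70 or more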;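 further: 0% = median of neutral control wells and 100% = median of positive control wells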
Target sequence (Q61009 whole entry, looked up): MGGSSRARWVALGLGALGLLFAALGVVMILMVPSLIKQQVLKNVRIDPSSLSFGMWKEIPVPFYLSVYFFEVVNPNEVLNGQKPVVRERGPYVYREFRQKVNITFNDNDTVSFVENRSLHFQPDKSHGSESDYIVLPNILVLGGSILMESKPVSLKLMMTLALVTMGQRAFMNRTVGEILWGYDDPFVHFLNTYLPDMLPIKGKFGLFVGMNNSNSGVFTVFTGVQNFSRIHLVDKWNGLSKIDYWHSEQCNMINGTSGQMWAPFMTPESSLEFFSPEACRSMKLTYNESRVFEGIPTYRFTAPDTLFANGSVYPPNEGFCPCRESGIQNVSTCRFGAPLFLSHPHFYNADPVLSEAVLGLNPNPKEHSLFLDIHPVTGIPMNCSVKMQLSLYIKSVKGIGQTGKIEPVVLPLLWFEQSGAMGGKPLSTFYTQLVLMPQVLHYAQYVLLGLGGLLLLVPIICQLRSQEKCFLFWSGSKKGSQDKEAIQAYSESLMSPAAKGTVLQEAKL
SR-BI uptake up = activators of SR-BI mediated DiI-HDL uptake, primary screen, ldlA[mSR-BI] CHO cells, DiI fluorescence. activation, % at 12.5 µM. 0.096% of 320,000 active. 3 h; 100 = double the neutral-control signal;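 active means mean replicate activation of at least 60% and every replicate at or above 60%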;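 further: 0% = median plate neutral-control signal and 100% = twice that signal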
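Material: SR-BI-overexpressing, LDLR-lacking CHO cells | Dosing: Single compound concentration, delivered by pin transfer | Probe or stimulus: Labelled HDL, 10 µg/mL | Signal: Bottom-read cell fluorescence after medium removal, ex 550/em 595 nm | Schedule: 3 h, 37 °C | Evaluation: HDL uptake via cellular fluorescence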
CAL PDZ FP-2 = untagged CAL PDZ binding inhibitors, primary screen, biochemical, fluorescence polarization, HTS. purified CAL PDZ, TMR-peptide fluorescence polarization, 1 h. 0.92% of 300,000 active. Golgi-associated PDZ and coiled-coil motif-containing protein (Homo sapiens), Q9HD26. inhibition, % at 24.9 µM;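 active means mean inhibition of at least 30% with at least half of replicates also reaching 30%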;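 further: 0% = DMSO neutral control and 100% = excess unlabeled competitor peptide PRC23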
ARNT-TACC3 inh = disruptors of ARNT/TACC3 protein interaction, primary screen, biochemical, AlphaScreen, single concentration | 0.66% of 390,000 active | inhibition, % at 9.99 µM | AlphaScreen His-ARNT PAS-B/GST-TACC3 binding, luminescence; TACC3 fragment carries E629A point mutation;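 active means mean inhibition of replicates at least 50% and at least half of replicates each reaching 50%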;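 further: 0% = complete ARNT plus TACC3 wells and 100% = ARNT alone without TACC3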
The depositor's hits bear a star; x = no result given; [ ] = dose if it differs, or a comment.

SMILES	miR-122 sensor	CAL PDZ FP-1	SR-BI DiI inh	SR-BI uptake up	CAL PDZ FP-2	ARNT-TACC3 inh
Oc1ccccc1C=NNC(=S)NN=Cc1ccccc1O	2	5	133*	-133	-8	61*
Cc1ccc(-c2ccc3c(c2)O[C@H](CN(C)C(=O)Nc2ccc(F)cc2)[C@H](C)CN([C@@H](C)CO)S3(=O)=O)cc1	-12[16.7 µM]	x	x	x	x	5
Cc1ccc(N2CC(C(=O)Nc3ccc(N(C)C)cc3)CC2=O)cc1C (stereo not drawn)	-12	1	-2	2	60*	-15
COc1ccc(/C=C/C(=O)OCC(=O)Nc2ccc(S(N)(=O)=O)cc2)cc1OC	x	-1	18	-18	45*	-2
O=C(C[C@@H]1C=C[C@H](NC(=O)Nc2ccc3c(c2)OCO3)[C@@H](CO)O1)NCc1ccc(F)cc1	x	x	x	x	x	0
CCOc1ccc(NC(=O)CCNC(=O)c2ccco2)cc1	x	1	-6	6	57*	4
CCOc1ccccc1-c1c2cc(O)c(=O)cc-2oc2cc(O)c(O)cc12	x	126*	73*	-73	42*	10
O=C(Sc1cccc2cccnc12)c1ccccc1Br	13	-2	20	-20	-3	75*
O=C(N[C@H]1CC[C@@H](CCNS(=O)(=O)c2ccc(F)cc2)O[C@H]1CO)C1CCOCC1	6[16.7 µM]	x	x	x	x	3
O=C(CCN1CCOCC1)Nc1cc(C(=O)Nc2ccccc2F)ccc1N1CC2CC(C1)c1cccc(=O)n1C2 (stereo not drawn)	7	-1	-22	22	69*	-3
CCOC(=O)/C(=N\Nc1cccc(Cl)c1)Sc1nnc(-c2ccc(OC)cc2)n1C	x	-1	-23	23	-3	46*
C[C@@H]1CN([C@H](C)CO)C(=O)c2cccc(NS(=O)(=O)c3ccc(F)cc3)c2O[C@@H]1CN(C)CC1CCCCC1	6[16.7 µM]	x	x	x	x	-7
O=C(C[C@H]1C[C@H]2c3cc(NC(=O)Nc4ccccc4F)ccc3O[C@H]2[C@@H](CO)O1)NC1CCCC1	5[16.7 µM]	x	x	x	x	-21
O=C(NCC[C@@H]1CC[C@@H](NS(=O)(=O)c2ccccc2)[C@H](CO)O1)c1ccc2c(c1)OCO2	x	x	x	x	x	-4
C[C@H](CO)N1C[C@H](C)[C@H](CN(C)S(=O)(=O)c2ccc(Cl)cc2)Oc2ccc(NC(=O)Nc3ccc(C(F)(F)F)cc3)cc2CC1=O	94*[16.7 µM]	x	x	x	x	x
COc1ccc(/C=C/c2c(-c3ccc(OC)cc3)oc3ccccc23)cc1	3	0	78*	-78	-2	-18
Clc1ccc(C2=NCCn3nc4ccccc4c32)cc1	10	-1	24	-24	-2	8
COc1ccc(NS(=O)(=O)c2cc(S(C)(=O)=O)ccc2C)cc1	x	-1	3	-3	-1	3
C[C@H](CO)N1C[C@H](C)[C@@H](CN(C)S(=O)(=O)c2cn(C)cn2)Oc2ncc(/C=C/c3ccccc3)cc2C1=O	-1[16.7 µM]	x	x	x	x	-4
COc1cc(/C=C/C(=O)N2CCN(CC(O)COc3ccccc3)CC2)cc(OC)c1OC (stereo not drawn)	-8	-1	79*	-79	1	1
Clc1ccc(SCc2csc(N3CCOCC3)n2)cc1	x	0	-14	14	-2	-2
O=S(=O)(Nc1ccc(Cl)cc1)c1cccc2nsnc12	120*	1	-17	17	-1	5
CN(C(=O)c1cccc(NC(=O)c2ccccc2)c1)C1CCCCC1	-1	-1	32	-32	48*	-2
O=C1c2ccc(-c3ccc(Cl)c(C(F)(F)F)c3)cc2S(=O)(=O)c2cccc(C(=O)N3CCN(c4ccc(Cl)cn4)CC3)c21	x	0	91*	-91	-3	2
O=C(C[C@@H]1C=C[C@H](NS(=O)(=O)c2ccc(F)cc2)[C@@H](CO)O1)NC1CCC1	x	x	x	x	x	-9
SMILES	miR-122 sensor	CAL PDZ FP-1	SR-BI DiI inh	SR-BI uptake up	CAL PDZ FP-2	ARNT-TACC3 inh
O=C(Nc1ccc(-c2cn3c(n2)SCC3)cc1)c1ccc2c(c1)OCO2	-5	-1	82*	-82	26	-8
O=C(C[C@@H]1CC[C@@H](NC(=O)Cc2cccnc2)[C@@H](CO)O1)Nc1ccc(-c2ccccc2)cc1	2[16.7 µM]	x	x	x	x	1
COc1ccc(-c2cc(C(=O)OCC(=O)NC3CC3)c3ccccc3n2)cc1OC	-7	-3	72*	-72	x	x
COc1ccc(Nc2cc(C)nc(N)n2)cc1	x	1	2	-2	-2	-6
CN1C[C@@H]2[C@H](c3ccccc31)[C@H](CO)N2C(=O)Nc1ccccc1	-8[16.7 µM]	x	x	x	x	-7
C[C@H](CO)N1C[C@H](C)[C@@H](CN(C)Cc2ccc(C(F)(F)F)cc2)Oc2c(NC(=O)C3CCCCC3)cccc2C1=O	122*[16.7 µM]	x	x	x	x	3
Cc1[nH]n(-c2nc(-c3ccccc3F)cc(=O)[nH]2)c(=O)c1CCO	x	-1	-31	31	9	45*
O=C(CSc1cccc2cccnc12)OCC(=O)c1ccc(Br)cc1	5	-1	-16	16	-3	10
COc1cccc(/C=N/NC(=O)c2ccc(=O)n(C)c2)c1O	-4	0	25	-25	-8	15
COC(=O)c1ccc2c(=O)n(Cc3ccc(C(=O)NCCCN4CCC(C)CC4)cc3)c(=S)[nH]c2c1	x	-3	49	-49	-7	-8
O=C(NCC[C@H]1CC[C@H](NC(=O)C2CC2)[C@H](CO)O1)c1ccc(F)cc1	x	x	x	x	x	-5
COc1cccc(C(=O)N2N=C(c3ccccn3)CC2(O)C(F)(F)F)c1 (stereo not drawn)	x	1	-240	241*	-8	13
COc1ccc(NS(=O)(=O)c2cc(NC(=O)C3CC3)ccc2N2CCCCC2)cc1	48	0	22	-22	x	4
COc1ccc(NC(=O)N[C@@H]2CC[C@@H](CCNS(=O)(=O)c3ccccc3F)O[C@H]2CO)cc1	x	x	x	x	x	3

Screening data deposited in PubChem BioAssay by Broad Institute.
